Experimental data of several laboratories.
Target: Serine/threonine-protein kinase MRCK alpha (CDC42BPA, Homo sapiens, UniProt Q5VT25)

| Structure (SMILES) | assay | setting | quantity | result |
| --- | --- | --- | --- | --- |
| Cc1ccc(Nc2nccc(N(C)c3ccc4c(C)n(C)nc4c3)n2)cc1S(N)(=O)=O | enzyme activity, inhibitor | 10 µM | inhibition | 1% |
| CC(C)(C)c1nc2c(s1)c1nc(N)ncc1c1ccc(NS(=O)(=O)c3c(F)cccc3F)c(F)c12 | enzyme activity, inhibitor, radiometric | 1 µM | remaining activity | 82% |
| COc1cc2ncnc(Nc3ccc(Oc4ccccc4)cc3C)c2cc1OC | enzyme activity, inhibitor | 1 µM | inhibition | 6% |
| CNC(=O)c1cc(Oc2ccc(NC(=O)Nc3ccc(Cl)c(C(F)(F)F)c3)cc2)ccn1 | enzyme activity, inhibitor | 0.3 µM | inhibition | 9% |
| Nc1cnc(N2CCc3cc(S(=O)(=O)Nc4c(F)cc(Cl)cc4F)cc(N4CCCC4=O)c32)nc1 | cell-free assay, competition with immobilised ligand | 1 µM | remaining binding | 100% |
| CC/C(=N\NC(=O)NCc1cccc(O)c1)c1ccc(O)c(C)c1O | enzyme activity, inhibitor | 0.1 µM | inhibition | 49.7% |
| CS(=O)(=O)CCNCc1ccc(-c2ccc3ncnc(Nc4ccc(OCc5cccc(F)c5)c(Cl)c4)c3c2)o1 | cell-free assay | 0.5 µM | remaining signal | 88.2% |
| CN1CC(Oc2cnc(C#N)cc2-c2ccn3nc(NC(=O)C4CC4)cc3c2)C1 | enzyme activity, inhibitor | 1 µM | inhibition | -14% |
| CC(C)(O)[C@H]1CC[C@H](Nc2ccc3ncc(-c4cccc(C(F)(F)F)c4)n3n2)CC1 | enzyme activity, inhibitor | 1 µM | remaining activity | 95.8% |
| Nc1ncnc2occ(-c3ccc(NC(=O)Nc4cc(C(F)(F)F)ccc4F)cc3)c12 | enzyme activity, inhibitor | 20 µM | remaining activity | 0.05% |
| O=C(O)c1cc(-c2ccc(C3CCNCC3)cc2)c2ccc(-c3ccc(C(F)(F)F)cc3)cc2c1 | cell-free assay, competition with immobilised ligand | 1 µM | remaining binding | 100% |
| CCN(CC)c1ccc(C2=NNC(=O)CC2C)cc1[N+](=O)[O-] (stereo not shown) | enzyme activity, inhibitor | 10 µM | remaining activity | 78% |
| C[C@H](NC(=O)c1cnc2n1[C@](C)(Cc1ccc(C#N)cc1)C(=O)N2c1cc(Cl)c(F)c(Cl)c1)C(=O)NC1(c2ccccn2)CC1 | cell-free assay, competition with immobilised ligand | 1 µM | remaining binding | 100% |
| CCN(CC)CCNC(=O)c1c(C)[nH]c(/C=C2\C(=O)Nc3ccc(F)cc32)c1C | enzyme activity, inhibitor | 0.3 µM | inhibition | 8% |
| CCS(=O)(=O)c1cc2cc(C[C@](O)(CC(C)(C)c3ccc(F)cc3C(N)=O)C(F)(F)F)[nH]c2cn1 | cell-free assay, competition with immobilised ligand | 1 µM | remaining binding | 89% |
| Cc1cc(NC(=O)c2cccc3cc(-c4cccc5[nH]nc(N)c45)ccc23)ccc1F | enzyme activity, inhibitor | 0.1 µM | activity vs control | 92% |
| CC1=C(C#N)[C@@H](c2ccc3[nH]nc(C)c3c2)C(C#N)=C(c2ccc(Cl)cc2)N1 | cell-free assay, competition with immobilised ligand | 1 µM | remaining binding | 82.2% |
| O=C1Nc2ccc(Cl)cc2C1=Cc1cc(Cl)c(O)c(Cl)c1 | cell-free assay | 0.5 µM | remaining signal | 96.1% |
| CNCc1ccccc1-c1csc([C@@H](C)Nc2nc(C)nc3cc(OC)c(OC)cc23)c1 | cell-free assay, competition with immobilised ligand | 1 µM | remaining binding | 67% |
| O=C(Nc1cnn(-c2csc(C(=O)NC3COC3)c2)c1)Nc1ccccc1Cl | enzyme activity, inhibitor | 5 µM | remaining activity | 99.3% |
| CSc1cccnc1N1CCN(Cc2nc3ccccc3[nH]2)CC1 | cell-free assay, competition with immobilised ligand | 1 µM | remaining binding | 100% |
| CCCOc1ccc(OC)c(F)c1C(=O)c1ccc(C(=O)N[C@@H]2CNC[C@H]2NC(=O)c2ccc3[nH]ncc3c2)cc1 | enzyme activity, inhibitor | 0.75 µM | remaining activity | 20% |
